# Assay outcomes: PubChem BioAssay, several laboratories
# Most compounds without a hit are left out; they make up all but 3.8% or so of the library.
# RGS4 pot: potentiators or activators of RGS4 | hit rate 0.92% among 310,000 | HEK293 M3R/inducible RGS4, carbachol calcium flux Fluo4; stronger effect = lower value | B-score at 10 µM;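 active means B-score of the integrated calcium signal more than 4 SD below the library mean, with starting fluorescence not abnormally high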;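 further: negative B-score means reduced calcium response which marks RGS4 activation or potentiation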
#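 System – HEK293 FlpIn-TREx cells, stable M3R, doxycycline-inducible RGS4 · Reagent – ECmax carbachol challenge · Times – compound preincubation 20 min at room temperature before agonist · Technique – Fluo4 fluorescence kinetic imaging of calcium · Measure – B score of integrated Fluo4 ratio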
# MrgX1 PAM: human MrgX1 positive allosteric modulation, primary screen; MrgX1-HEK293, Fluo-4 calcium flux, FDSS; stronger effect = higher value; hit rate 0.63% among 310,000; B-score at 10 µM; AID 588675; Q96LB2;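 active means plate-corrected calcium response at least 3 library SD above typical, normal starting fluorescence, not activating the receptor alone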;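 further: compound read alongside a low EC10 to EC30 dose of BAM8-22 agonist; peak minus trough fluorescence over baseline measured at the second addition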
# Target sequence (Q96LB2 whole entry, looked up): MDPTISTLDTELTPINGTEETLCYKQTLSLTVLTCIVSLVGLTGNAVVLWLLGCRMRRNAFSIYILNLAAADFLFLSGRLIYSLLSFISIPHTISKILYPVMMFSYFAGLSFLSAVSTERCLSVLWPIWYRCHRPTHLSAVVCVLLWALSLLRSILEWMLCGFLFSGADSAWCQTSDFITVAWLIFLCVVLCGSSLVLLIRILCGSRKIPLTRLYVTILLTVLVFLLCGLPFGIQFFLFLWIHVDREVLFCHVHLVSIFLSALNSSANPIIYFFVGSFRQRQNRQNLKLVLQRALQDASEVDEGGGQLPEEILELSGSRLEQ
# MrgX1 ag: agonists of human MrgX1 receptor; MrgX1-HEK293 cells, Fluo-4 calcium fluorescence, agonist mode; stronger effect = higher value; B-score at 10 µM; Q96LB2; hit rate 0.44% among 310,000; AID 588627;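 active means calcium response B-score plate-corrected fluorescence ratio at least 3 library SD, with starting fluorescence B-score inside 5 SD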
#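 System – MrgX1-expressing HEK293 cells · Incubation – cells plated overnight, dye loaded 0.5 h 37 °C, 0.5 h room temperature · Technique – kinetic Fluo-4 NW fluorescence of intracellular calcium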
# RGS4 inh: inhibitors of human RGS4. HEK293 M3R/RGS4 inducible, Fluo-4 calcium flux; stronger effect = higher value; triggered by carbachol at its EC20. P49798. hit rate 0.45% among 310,000. B-score at 10 µM;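 active means B-score, a plate-corrected calcium signal, over three deviations above library mean, with baseline fluorescence within five deviations of library mean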;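 further: RGS4 expression induced by doxycycline in cells with stable M3 receptor; B-score is computed from the integrated fluorescence ratio over baseline after carbachol; higher B-score means a larger calcium signal and so more RGS4 inhibition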
# Target sequence (P49798 whole entry, looked up): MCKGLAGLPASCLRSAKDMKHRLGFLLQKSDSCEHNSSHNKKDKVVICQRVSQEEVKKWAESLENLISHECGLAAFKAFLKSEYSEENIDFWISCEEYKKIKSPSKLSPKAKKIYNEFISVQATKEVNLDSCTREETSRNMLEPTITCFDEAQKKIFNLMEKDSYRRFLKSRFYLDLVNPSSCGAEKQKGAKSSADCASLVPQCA
# MrgX1 antag: blocks BAM8-22 activation of human MrgX1 receptor; hit rate 1.3% among 310,000; Q96LB2; MRGX1-HEK293 calcium flux, Fluo-4, BAM8-22 antagonism; stronger effect = lower value; B-score at 10 µM;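 active means calcium-response B-score plate-corrected more than 3 library SD below zero, starting fluorescence within 5 deviations, no agonist response on first addition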;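 further: peak minus trough fluorescence over baseline after final BAM8-22 challenge near maximal dose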
# Lipid droplet: hepatic lipid droplet formation modulation | AML12 mouse hepatocytes, oleate lipid droplets, BODIPY imaging | inhibition, % at 6.5 µM | hit rate 0.4% among 240,000 | AID 1656;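 active means lipid droplet intensity inhibited by at least 50%, with more than 500 cells counted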
#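 System: AML12 hepatocytes (mouse). Probe or stimulus: oleic acid at 100 µM to induce lipid droplet formation. Times: overnight treatment with compound plus oleate. Detection: Image-based BODIPY and DAPI two-channel analysis. Evaluation: percent inhibition of filter-corrected integrated lipid droplet intensity per well.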
# RGS4 inh valid: validation of RGS4 inhibitors; shares compounds with RGS4 inh; HEK293 M3R/RGS4, carbachol calcium Fluo-4 fluorescence; carbachol added at its EC20; 0 = buffer wells, 100 = carbachol control; calcium response, % at 10 µM; hit rate 65% among 1,700;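 active means duplicate-averaged calcium response above the buffer-only control mean plus 5 SD of those controls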;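 further: integrated fluorescence ratio F max minus min over baseline F0; higher response in RGS4-induced cells means RGS4 inhibition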
# RGS4 uninduced: non-induced cell nonspecific activity of RGS4 inhibitors; shares compounds with RGS4 inh; activity (percent), % at 10 µM; hit rate 20% among 1,900; HEK293 M3R non-induced, carbachol calcium Fluo-4; submaximal (EC20) carbachol stimulus; buffer wells 0%, carbachol control wells 100%; call rule not given here;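 further: RGS4 induction absent so cells express M3R without RGS4; higher means more calcium signal and flags a non-specific hit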
# RGS4 inh ctr2: signal in non-induced cells without carbachol, RGS4 inhibitor counter-screen | shares compounds with RGS4 inh | HEK293 M3R/RGS4 non-induced, Fluo-4 calcium, no carbachol; normalised: buffer wells 0%, carbachol wells 100% | calcium response (agonist-mode artifact), % at 10 µM | hit rate 22% among 1,900;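 active means duplicate-averaged calcium rise in uninduced cells above buffer wells' mean plus 5 SD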
# An asterisk follows results filed as active; i = inactive; x = not tested or not shown.
SMILES,RGS4 pot,MrgX1 PAM,MrgX1 ag,RGS4 inh,MrgX1 antag,Lipid droplet,RGS4 inh valid,RGS4 uninduced,RGS4 inh ctr2
CC(=O)C1=C(C)OC(N)=C(C#N)C1c1cc2cc(C)c(C)cc2nc1Cl (stereo not drawn),i,i,i,15*,i,9,5.0%*,i,i
COc1ccc(/C=C/C(=O)Nc2ccccc2Cl)cc1S(=O)(=O)N1CCOCC1,i,i,i,i,i,27,x,x,x
O=S(=O)(c1ccc(F)cc1)c1nc(-c2ccccc2)oc1N1CCOCC1,i,i,i,i,i,-6,x,x,x
Cn1ncc2c(N3CCN(c4ccc(Cl)c(Cl)c4)CC3)ncnc21,i,i,i,5.7*,i,-24,9.5%*,i,i
COc1ccc(C2=Nn3c(nnc3-c3ccccc3)SC2)cc1OC,i,i,i,i,i,7,x,i,i
Cc1nnc(N/N=C/c2cc([N+](=O)[O-])c(N3CCC(C)CC3)cc2N2CCC(C)CC2)n1N,i,i,i,4.9*,i,-86,9.5%*,36%*,i
Cc1cc(S(=O)(=O)NCC(c2ccc3c(c2)OCO3)N2CCOCC2)ccc1F (stereo not drawn),i,i,i,i,i,x,x,x,x
O=C1C=CC(O)(c2cc(=O)c3c(O)cc(O)cc3o2)C=C1,i,i,i,26*,i,-72,78%*,30%*,i
COc1ccc(NS(=O)(=O)c2ccc3nc(COc4ccc(Cl)c(C)c4)[nH]c3c2)cc1,i,i,i,i,i,-5,x,x,x
CCCC1S/C(=N/N=C/c2cccs2)NC1=O (stereo not drawn),i,i,i,i,i,x,x,i,i
Cc1cccc2c1NC(=O)C2(c1ccc(O)cc1)c1ccc(O)cc1,i,i,i,8.6*,i,x,10%*,i,i
Cc1[nH]nc(-c2ccc(O)cc2O)c1-c1nc2ccccc2s1,i,i,i,7.6*,i,-4,21%*,i,26%*
O=C(COC(=O)c1ccco1)Nc1nc2ccc([N+](=O)[O-])cc2s1,i,i,i,i,i,2,x,x,x
CCOC(=O)c1c(-c2cccs2)csc1NC(C)=O,i,i,i,i,i,-2,x,x,x
CC(C)(C)c1cc(-n2ccnc2)n2ncc(-c3ccc(Cl)cc3)c2n1,i,i,i,4.7*,i,23,14%*,i,i
Cc1ccnc(NC(=O)c2ccc(Cl)c(S(=O)(=O)N3CCCC3)c2)c1,i,i,i,i,i,x,x,x,x
O=C(CNC1CCCCC1)Nc1cc(S(=O)(=O)N2CCOCC2)ccc1Cl,i,i,i,i,i,-3,x,x,x
CCOC(=O)N1CCc2c(sc3c2c(=O)n(Cc2ccccc2)c(=O)n3Cc2ccccc2F)C1,i,i,i,7.3*,i,-7,56%*,34%*,i
COc1cc(/C=C(/C(=O)c2cccs2)c2nc3ccccc3[nH]2)cc(OC)c1O,i,i,i,22*,i,4,88%*,41%*,i
COc1cccc(C(=O)Oc2ccc(/C=N/NC(=O)c3ccncc3)cc2OC)c1,i,i,i,i,i,6,x,x,x
CCOC(=O)c1cc2cc([N+](=O)[O-])ccc2oc1=O,i,i,i,i,i,-10,x,x,x
COCCNC(=O)c1cn(Cc2c(F)cccc2Cl)nn1,i,i,i,i,i,x,x,i,i
CCOc1cc(/C=C2/C(=O)NN(c3cccc(Cl)c3)C2=O)ccc1O,i,i,i,5.7*,i,-2,5.0%*,i,20%*
CCC(=O)N1CC2(CC(c3cccc(NC(=O)COc4ccc(Cl)cc4)c3)=NO2)C[C@@H]1C(N)=O (stereo partly drawn),i,x,x,i,x,x,x,x,x
CCCNC(C)C(=O)Nc1ccccc1C (stereo not drawn),i,i,i,4.8*,i,-5,6.5%*,i,i
SMILES,RGS4 pot,MrgX1 PAM,MrgX1 ag,RGS4 inh,MrgX1 antag,Lipid droplet,RGS4 inh valid,RGS4 uninduced,RGS4 inh ctr2
O=C(Nc1ccc(Cl)cc1)N1CCN(C(=O)C2CCCO2)CC1 (stereo not drawn),i,i,i,i,i,8,x,x,x
O=C1NN(c2cccc(Br)c2)C(=O)/C1=C\c1ccc(O)cc1,i,i,i,i,i,-1,x,31%*,i
CCNc1nc(SC(C)C(=O)Nc2ccccc2)nc(N2CCOCC2)n1 (stereo not drawn),i,i,i,i,i,13,x,x,x
COc1cccc(/C=C2/C(=O)NN(c3ccc(C)c(C)c3)C2=O)c1,i,i,i,15*,i,x,9.5%*,i,i
OCCNCc1ccc(-c2ccccc2)cc1,i,i,i,i,i,4,x,x,x
Cc1nc(Nc2nc3ccccc3o2)nc(C)c1C(=O)Nc1ccc(F)cc1,i,i,i,4.7*,i,-13,7.0%*,i,i
COc1ccc(/C=C/C(=O)OCC(=O)Nc2ccc(N3CCOCC3)cc2)cc1OC,i,i,i,i,i,9,x,x,x
Cc1cc2cc(C(c3nnnn3Cc3ccco3)N3CCc4ccccc4C3)c(=O)[nH]c2cc1C (stereo not drawn),i,i,i,i,i,-17,i,i,39%*
CCOC(=O)C1=C(CS(=O)(=O)c2ccc(Cl)cc2)NC(=O)NC1c1ccc(O)c(OC)c1 (stereo not drawn),i,i,i,i,i,-16,x,x,x
CN1c2ccccc2Oc2nnc(Cl)cc21,i,i,i,i,i,6,x,x,x
COc1cc(/C=C2\C(=N)N3N=C(S(C)(=O)=O)SC3=NC2=O)ccc1OC(=O)c1ccco1,i,i,i,i,i,-12,x,x,x
COc1ccc2o/c(=N\O)c(C(=O)Nc3ccc(C)cc3)cc2c1,i,x,x,12*,x,-7,14%*,i,i
COc1ccc(S(=O)(=O)Nc2noc3ccccc23)cc1OC,i,i,i,i,i,8,x,x,x
